Paper PMC8861878 (The Journal of pharmacy and pharmacology, 2020)

Legend:
Assay type in all cases: in vitro ADME
UGT2B7 = molecular target: T1, UGT2B7 (Homo sapiens, UniProt P16662); assay: Inhibition of UGT2B7
T1 sequence (P16662 24-529): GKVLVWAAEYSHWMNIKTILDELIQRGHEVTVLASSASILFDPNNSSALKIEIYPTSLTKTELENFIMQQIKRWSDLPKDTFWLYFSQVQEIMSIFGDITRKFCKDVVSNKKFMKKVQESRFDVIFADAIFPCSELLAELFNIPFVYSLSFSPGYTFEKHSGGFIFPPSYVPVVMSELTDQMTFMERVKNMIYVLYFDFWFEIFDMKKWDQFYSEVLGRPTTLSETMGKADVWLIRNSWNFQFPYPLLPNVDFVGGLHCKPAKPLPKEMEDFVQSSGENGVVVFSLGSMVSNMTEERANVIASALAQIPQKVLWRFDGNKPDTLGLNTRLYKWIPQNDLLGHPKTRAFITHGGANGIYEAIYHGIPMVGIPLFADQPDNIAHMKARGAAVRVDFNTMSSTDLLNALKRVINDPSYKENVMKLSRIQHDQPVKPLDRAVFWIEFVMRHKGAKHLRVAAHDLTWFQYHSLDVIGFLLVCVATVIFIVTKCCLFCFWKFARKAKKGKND

UGT1A9 = molecular target: T2, UGT1A9 (Homo sapiens, UniProt O60656); assay: Inhibition of UGT1A9
T2 sequence (O60656 26-530): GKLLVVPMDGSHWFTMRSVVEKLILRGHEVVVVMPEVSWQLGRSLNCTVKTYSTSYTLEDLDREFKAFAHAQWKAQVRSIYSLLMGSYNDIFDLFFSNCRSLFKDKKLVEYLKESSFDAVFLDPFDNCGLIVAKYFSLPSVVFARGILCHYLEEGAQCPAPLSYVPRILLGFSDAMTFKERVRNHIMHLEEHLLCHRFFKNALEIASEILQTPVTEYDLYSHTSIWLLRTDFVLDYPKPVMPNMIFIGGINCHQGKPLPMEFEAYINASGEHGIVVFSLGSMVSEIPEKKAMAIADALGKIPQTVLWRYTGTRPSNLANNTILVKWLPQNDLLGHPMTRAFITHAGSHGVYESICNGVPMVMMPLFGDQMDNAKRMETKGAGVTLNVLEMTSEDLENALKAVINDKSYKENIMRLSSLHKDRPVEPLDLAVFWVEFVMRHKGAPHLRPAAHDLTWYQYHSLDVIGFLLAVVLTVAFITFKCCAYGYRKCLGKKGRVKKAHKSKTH

CYP2C9 = CYP2C9 (Homo sapiens, UniProt P11712); assay: Inhibition of CYP2C9
CYP2C9, sequence (P11712 whole entry): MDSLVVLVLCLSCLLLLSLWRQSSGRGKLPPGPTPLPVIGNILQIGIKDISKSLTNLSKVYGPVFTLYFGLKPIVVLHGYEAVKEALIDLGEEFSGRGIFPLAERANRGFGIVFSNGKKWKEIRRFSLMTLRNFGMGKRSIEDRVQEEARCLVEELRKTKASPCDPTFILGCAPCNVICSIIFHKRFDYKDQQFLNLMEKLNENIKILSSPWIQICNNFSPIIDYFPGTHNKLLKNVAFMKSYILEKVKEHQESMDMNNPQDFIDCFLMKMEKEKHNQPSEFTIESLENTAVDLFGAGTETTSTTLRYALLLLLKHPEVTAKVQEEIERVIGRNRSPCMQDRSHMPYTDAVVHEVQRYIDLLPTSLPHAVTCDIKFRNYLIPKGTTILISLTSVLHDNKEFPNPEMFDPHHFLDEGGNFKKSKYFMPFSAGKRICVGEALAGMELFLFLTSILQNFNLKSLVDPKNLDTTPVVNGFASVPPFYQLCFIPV

UGT1A8 = molecular target: T3, UGT1A8 (Homo sapiens, UniProt Q9HAW9); assay: Glucuronidation of isobavachin by recombinant UGT1A8, enzyme kinetics; details: formation of G1, substrate inhibition model
T3 sequence (Q9HAW9 26-530): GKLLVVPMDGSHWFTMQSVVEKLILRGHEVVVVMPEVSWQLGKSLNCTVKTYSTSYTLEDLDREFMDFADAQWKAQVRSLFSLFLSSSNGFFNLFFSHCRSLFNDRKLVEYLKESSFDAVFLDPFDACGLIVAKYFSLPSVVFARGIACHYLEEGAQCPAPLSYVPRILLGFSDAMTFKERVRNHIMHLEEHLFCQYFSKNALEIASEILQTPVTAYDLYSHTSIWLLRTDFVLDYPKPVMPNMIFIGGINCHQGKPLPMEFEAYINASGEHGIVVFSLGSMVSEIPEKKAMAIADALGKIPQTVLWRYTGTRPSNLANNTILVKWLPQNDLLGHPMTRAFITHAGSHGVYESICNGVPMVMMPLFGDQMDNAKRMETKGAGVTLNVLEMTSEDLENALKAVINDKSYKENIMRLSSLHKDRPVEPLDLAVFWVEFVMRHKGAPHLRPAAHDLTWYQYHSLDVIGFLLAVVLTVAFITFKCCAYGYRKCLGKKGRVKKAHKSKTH

CYP2C8 = molecular target: T4, CYP2C8 (Homo sapiens, UniProt P10632); assay: Inhibition of CYP2C8; details: isobavachin 1, 10, 100 μM; substrate paclitaxel (60 μM)
T4 sequence (P10632 1-490): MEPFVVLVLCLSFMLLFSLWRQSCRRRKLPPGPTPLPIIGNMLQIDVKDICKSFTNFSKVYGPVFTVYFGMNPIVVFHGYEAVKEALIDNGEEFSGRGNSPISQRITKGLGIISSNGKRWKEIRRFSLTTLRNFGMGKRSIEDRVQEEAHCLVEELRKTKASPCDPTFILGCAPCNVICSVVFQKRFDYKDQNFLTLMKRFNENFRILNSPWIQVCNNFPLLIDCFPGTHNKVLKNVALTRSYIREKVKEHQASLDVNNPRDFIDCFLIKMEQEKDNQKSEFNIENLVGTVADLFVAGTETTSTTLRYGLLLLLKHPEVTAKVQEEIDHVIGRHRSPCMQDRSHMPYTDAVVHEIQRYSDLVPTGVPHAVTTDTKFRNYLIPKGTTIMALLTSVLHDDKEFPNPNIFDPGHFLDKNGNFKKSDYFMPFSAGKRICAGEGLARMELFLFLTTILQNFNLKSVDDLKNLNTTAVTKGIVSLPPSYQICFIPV
Method in brief: (§1)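 Recombinant human CYPs (CYP1A2 and 3A4 at 0.05 mg/ml; CYP2C8 and 2E1 at 0.1 mg/ml) with probe substrate in Tris-HCl 50 mM pH 7.4, MgCl2 5 mM and NADPH 1 mM at 37 °C for 60 min. Run without (control) or with test compound at 1, 10 or 100 μM. Acetonitrile stop; metabolite by UHPLC-TQD-MS; activity versus control, triplicate.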

CYP3A4 = CYP3A4 (Homo sapiens, UniProt P08684); assay: Inhibition of CYP3A4; details: isobavachin 1, 10, 100 μM; substrate nifedipine (40 μM)
CYP3A4, sequence (P08684 whole entry): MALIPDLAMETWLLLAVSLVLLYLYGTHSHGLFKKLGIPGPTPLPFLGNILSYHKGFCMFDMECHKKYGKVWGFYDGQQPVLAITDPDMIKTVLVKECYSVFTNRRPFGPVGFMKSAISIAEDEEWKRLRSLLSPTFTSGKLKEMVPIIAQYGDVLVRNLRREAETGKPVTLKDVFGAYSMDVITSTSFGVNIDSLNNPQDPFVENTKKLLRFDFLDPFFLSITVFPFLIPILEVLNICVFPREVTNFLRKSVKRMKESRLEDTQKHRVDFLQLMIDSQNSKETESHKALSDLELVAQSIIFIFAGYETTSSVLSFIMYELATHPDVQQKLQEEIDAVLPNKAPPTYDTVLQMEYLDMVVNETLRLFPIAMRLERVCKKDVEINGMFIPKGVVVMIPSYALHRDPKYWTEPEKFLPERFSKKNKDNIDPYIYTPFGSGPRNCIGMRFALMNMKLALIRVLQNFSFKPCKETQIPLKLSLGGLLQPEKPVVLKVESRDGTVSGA
Method in brief: as §1

[1] = based on the smallest AIC and SC values

For `CC(C)=CCc1c(O)ccc2c1O[C@H](c1ccc(O)cc1)CC2=O` [isobavachin], the IC50 (UGT2B7) was 90 ± 10 nM, the residual activities (UGT2B7; 10 μM isobavachin) was 19.32 % of the negative control and the Ki (UGT2B7; substrate zidovudine, mixed-type model (not selected)) was 40 ± 10 nM. The Ki (UGT2B7; substrate zidovudine, non-competitive model (selected, smallest AIC and SC)) was 50 ± 10 nM, the Inhibition type (UGT2B7; [1]) was “non-competitive inhibition mode” and the α (UGT2B7; substrate zidovudine, mixed-type model) was 1.80 ± 0.93. The IC50 (UGT1A9) was 1210 ± 300 nM, the residual activities (UGT1A9; 10 μM isobavachin) was 16.51 % of the negative control and the Ki (UGT1A9; substrate propofol, competitive model (not selected)) was 200 ± 30 nM. The Ki (UGT1A9; substrate propofol, mixed-type model (not selected)) was 430 ± 140 nM, the Ki (UGT1A9; substrate propofol, non-competitive model (selected, smallest AIC and SC)) was 440 ± 40 nM and the Inhibition type (UGT1A9; [1]) was “non-competitive inhibition mode”. For the same compound, the α (UGT1A9; substrate propofol, mixed-type model) was 1.05 ± 0.70, the IC50 (CYP2C9) was 40 ± 5 nM and the residual activities (CYP2C9; 10 μM isobavachin) was 1.04 % of the negative control. The Ki (CYP2C9; substrate tolbutamide, mixed-type model (not selected)) was 270 ± 100 nM, the Ki (CYP2C9; substrate tolbutamide, non-competitive model (selected, smallest AIC and SC)) was 220 ± 20 nM and the Inhibition type (CYP2C9; [1]) was “non-competitive inhibition mode”. For the same compound, the α (CYP2C9; substrate tolbutamide, mixed-type model) was 0.70 ± 0.49, the Ki (UGT1A8; substrate inhibition constant) was 17040 ± 3360 nM and the “CLint (CLmax)” value (UGT1A8) was 46.30 ± 11.05 μl/min per mg. For the same compound, the Vmax (UGT1A8) was 1607.00 ± 241.00 pmol/min per mg, the inhibitory effects (CYP2C8) was “negligible or weak” and the inhibitory effects (CYP3A4) was “negligible or weak”.
